From ChEMBL document CHEMBL5230168, “Design, synthesis, and biological evaluation of new arjunolic acid derivatives as anticancer agents” (RSC Med Chem, 2023)

Legend:
[1] = tested on: HT-29; experiment: Cytotoxicity against human HT-29 cells assessed as inhibition of cell growth incubated for 72 hrs by MTT assay; type: functional, cell-based; conditions: HT-29, 72 h
Summary of the method: (§1)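 Cells seeded per well (HT-29 4500, PANC-1 4000, SK-MEL-28 3200, A375 1200, A549 2500, H2170 and BJ 10 000) and left 24 h. They were then exposed to increasing concentrations for 72 h and incubated 1 h with MTT 0.5 mg mL−1. Formazan was dissolved in DMSO and absorbance read at 550 nm. IC50 from three independent experiments. Final DMSO ≤0.5%.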

[2] = tested on: PANC-1; experiment: Cytotoxicity against human PANC-1 cells assessed as inhibition of cell growth incubated for 72 hrs by MTT assay; type: functional, cell-based; conditions: PANC-1, 72 h; summary of the method: as §1
[3] = tested on: HT-29; experiment: Potency index, ratio of Arjunolic acid IC50 to test compound IC50 for cytotoxicity against human HT-29 cells assessed as inhibition of cell growth incubated for 72 hrs by MTT assay; type: functional
Summary of the method: (§2)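 Potency index: arjunolic acid IC50 divided by derivative IC50 from the 72 h MTT assay on HT-29 (4500 cells/well) or PANC-1 (4000 cells/well). IC50 from three independent experiments.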

[4] = tested on: PANC-1; experiment: Potency index, ratio of Arjunolic acid IC50 to test compound IC50 for cytotoxicity against human PANC-1 cells assessed as inhibition of cell growth incubated for 72 hrs by MTT assay; type: functional; summary of the method: as §2
[5] = tested on: A-375; experiment: Cytotoxicity against human A-375 cells assessed as inhibition of cell growth incubated for 72 hrs by MTT assay; type: functional, cell-based; conditions: A-375, 72 h; summary of the method: as §1
[6] = tested on: A549; experiment: Cytotoxicity against human A549 cells assessed as inhibition of cell growth incubated for 72 hrs by MTT assay; type: functional, cell-based; conditions: A549, 72 h; summary of the method: as §1
[7] = tested on: SK-MEL-28; experiment: Cytotoxicity against human SK-MEL-28 cells assessed as inhibition of cell growth incubated for 72 hrs by MTT assay; type: functional, cell-based; conditions: SK-MEL-28, 72 h; summary of the method: as §1
[8] = tested on: NCI-H2170; experiment: Cytotoxicity against human NCI-H2170 cells assessed as inhibition of cell growth incubated for 72 hrs by MTT assay; type: functional, cell-based; conditions: NCI-H2170, 72 h; summary of the method: as §1
[9] = Cytotoxicity against human BJ cells assessed as inhibition of cell growth incubated for 72 hrs by MTT assay; type: toxicity, cell-based; summary of the method: as §1
[10] = Selectivity index, ratio of IC50 for cytotoxicity against human BJ cells to IC50 for cytotoxicity against human PANC-1; type: toxicity, cell-based; conditions: BJ cells and PANC-1 cells, read-out: Ratio IC50
Summary of the method: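 Selectivity index: BJ fibroblast IC50 over PANC-1 IC50, both from the 72 h MTT assay with 24 h pre-seeding (10 000 and 4000 cells/well). IC50 from three independent experiments.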

Row | Compound | IC50 [1] [µM] | IC50 [2] [µM] | other results
1 | COC(=O)[C@]12CCC(C)(C)C[C@H]1C1=CC[C@@H]3[C@@]4(C)C[C@@H](O)OC[C@](C)(C=O)[C@@H]4CC[C@@]3(C)[C@]1(C)CC2 | 5.59 | 6.7 | –
2 | CCCCOC(=O)[C@]12CCC(C)(C)C[C@H]1C1=CC[C@@H]3[C@@]4(C)C[C@@H](O)[C@H](O)[C@@](C)(CO)[C@@H]4CC[C@@]3(C)[C@]1(C)CC2 | 13.7 | 20.2 | Ratio IC50 [3]: 2.7; Ratio IC50 [4]: 2.7
3 | CCOC(=O)[C@]12CCC(C)(C)C[C@H]1C1=CC[C@@H]3[C@@]4(C)C[C@@H](O)[C@H](O)[C@@](C)(CO)[C@@H]4CC[C@@]3(C)[C@]1(C)CC2 | 11.6 | 20.2 | Ratio IC50 [3]: 3.1; Ratio IC50 [4]: 2.7
4 | C=CCOC(=O)[C@]12CCC(C)(C)C[C@H]1C1=CC[C@@H]3[C@@]4(C)C[C@@H](O)[C@H](O)[C@@](C)(CO)[C@@H]4CC[C@@]3(C)[C@]1(C)CC2 | 12.8 | 18.9 | Ratio IC50 [3]: 2.8; Ratio IC50 [4]: 3
5 | CC1(C)CC[C@]2(C(N)=O)CC[C@]3(C)C(=CC[C@@H]4[C@@]5(C)C[C@@H](O)[C@H](O)[C@@](C)(CO)[C@@H]5CC[C@]43C)[C@@H]2C1 | > 30 | > 30 | –
6 | CC1(C)CC[C@]2(C(N)=O)CC[C@]3(C)C(=CC[C@@H]4[C@@]5(C)C[C@@H](O)OC[C@](C)(C=O)[C@@H]5CC[C@]43C)[C@@H]2C1 | – | 29.3 | –
7 | CC(=O)OC[C@@]1(C)[C@@H]2CC[C@]3(C)[C@H](CC=C4[C@@H]5CC(C)(C)CC[C@]5(C(=O)O)CC[C@]43C)[C@@]2(C)C[C@@H](OC(C)=O)[C@@H]1OC(C)=O | 12.4 | 14.9 | –
8 | COC(=O)[C@]12CCC(C)(C)C[C@H]1C1=CC[C@@H]3[C@@]4(C)C(C=O)=C[C@@](C)(CO)[C@@H]4CC[C@@]3(C)[C@]1(C)CC2 | 0.87 | 0.82 | IC50 [5]: 850 nM; IC50 [6]: 1220 nM; IC50 [7]: 850 nM; IC50 [8]: 2110 nM
9 | CNC(=O)[C@]12CCC(C)(C)C[C@H]1C1=CC[C@@H]3[C@@]4(C)C(C=O)=C[C@@](C)(CO)[C@@H]4CC[C@@]3(C)[C@]1(C)CC2 | 7.41 | 2.38 | –
10 | CNC(=O)[C@]12CCC(C)(C)C[C@H]1C1=CC[C@@H]3[C@@]4(C)C[C@@H](O)OC[C@](C)(C=O)[C@@H]4CC[C@@]3(C)[C@]1(C)CC2 | 25.9 | 16.6 | –
11 | CNC(=O)[C@]12CCC(C)(C)C[C@H]1C1=CC[C@@H]3[C@@]4(C)C[C@@H](OC(C)=O)[C@H](OC(C)=O)[C@@](C)(COC(C)=O)[C@@H]4CC[C@@]3(C)[C@]1(C)CC2 | 16.5 | 0.93 | Ratio IC50 [4]: 60
12 | CCCCOC(=O)[C@]12CCC(C)(C)C[C@H]1C1=CC[C@@H]3[C@@]4(C)C(C=O)=C[C@@](C)(CO)[C@@H]4CC[C@@]3(C)[C@]1(C)CC2 | 0.55 | 0.43 | IC50 [5]: 550 nM; IC50 at 72 h [9]: 2790 nM; IC50 [6]: 580 nM; selectivity ratio [10]: 6.5; IC50 [7]: 450 nM; IC50 [8]: 1300 nM
13 | CC1(C)CC[C@]2(C(=O)O)CC[C@]3(C)C(=CC[C@@H]4[C@@]5(C)C(C=O)=C[C@@](C)(CO)[C@@H]5CC[C@]43C)[C@@H]2C1 | 5.73 | 5.27 | –
14 | CCNC(=O)[C@]12CCC(C)(C)C[C@H]1C1=CC[C@@H]3[C@@]4(C)C(C=O)=C[C@@](C)(CO)[C@@H]4CC[C@@]3(C)[C@]1(C)CC2 | 3.43 | 4.15 | –
15 | CCNC(=O)[C@]12CCC(C)(C)C[C@H]1C1=CC[C@@H]3[C@@]4(C)C[C@@H](OC(C)=O)[C@H](OC(C)=O)[C@@](C)(COC(C)=O)[C@@H]4CC[C@@]3(C)[C@]1(C)CC2 | 1.17 | 0.63 | Ratio IC50 [4]: 89
16 | CC1(C)CC[C@]2(C(N)=O)CC[C@]3(C)C(=CC[C@@H]4[C@@]5(C)C(C=O)=C[C@@](C)(CO)[C@@H]5CC[C@]43C)[C@@H]2C1 | 5.81 | 3.74 | –
17 | CNC(=O)[C@]12CCC(C)(C)C[C@H]1C1=CC[C@@H]3[C@@]4(C)C[C@@H](O)[C@H](O)[C@@](C)(CO)[C@@H]4CC[C@@]3(C)[C@]1(C)CC2 | > 30 | > 30 | –
18 | C=CCOC(=O)[C@]12CCC(C)(C)C[C@H]1C1=CC[C@@H]3[C@@]4(C)C(C=O)=C[C@@](C)(CO)[C@@H]4CC[C@@]3(C)[C@]1(C)CC2 | 0.55 | 0.84 | IC50 [5]: 590 nM; IC50 [6]: 820 nM; IC50 [7]: 530 nM; IC50 [8]: 1510 nM
19 | CC1(C)CC[C@]2(C(=O)O)CC[C@]3(C)C(=CC[C@@H]4[C@@]5(C)C[C@@H](O)OC[C@](C)(C=O)[C@@H]5CC[C@]43C)[C@@H]2C1 | > 30 | > 30 | –
20 | CCNC(=O)[C@]12CCC(C)(C)C[C@H]1C1=CC[C@@H]3[C@@]4(C)C[C@@H](O)OC[C@](C)(C=O)[C@@H]4CC[C@@]3(C)[C@]1(C)CC2 | – | 22 | –
21 | CCNC(=O)[C@]12CCC(C)(C)C[C@H]1C1=CC[C@@H]3[C@@]4(C)C[C@@H](O)[C@H](O)[C@@](C)(CO)[C@@H]4CC[C@@]3(C)[C@]1(C)CC2 | 25.5 | 27.6 | –
22 | CC(=O)OC[C@@]1(C)[C@@H]2CC[C@]3(C)[C@H](CC=C4[C@@H]5CC(C)(C)CC[C@]5(C(N)=O)CC[C@]43C)[C@@]2(C)C[C@@H](OC(C)=O)[C@@H]1OC(C)=O | 19.3 | 3.63 | Ratio IC50 [4]: 15
23 | C=CCOC(=O)[C@]12CCC(C)(C)C[C@H]1C1=CC[C@@H]3[C@@]4(C)C[C@@H](O)OC[C@](C)(C=O)[C@@H]4CC[C@@]3(C)[C@]1(C)CC2 | 4.38 | 4.92 | –
24 | CCOC(=O)[C@]12CCC(C)(C)C[C@H]1C1=CC[C@@H]3[C@@]4(C)C[C@@H](O)OC[C@](C)(C=O)[C@@H]4CC[C@@]3(C)[C@]1(C)CC2 | 6.7 | 7.14 | –
25 | CCCCOC(=O)[C@]12CCC(C)(C)C[C@H]1C1=CC[C@@H]3[C@@]4(C)C[C@@H](O)OC[C@](C)(C=O)[C@@H]4CC[C@@]3(C)[C@]1(C)CC2 | 4.46 | 4.58 | –
26 | COC(=O)[C@]12CCC(C)(C)C[C@H]1C1=CC[C@@H]3[C@@]4(C)C[C@@H](O)[C@H](O)[C@@](C)(CO)[C@@H]4CC[C@@]3(C)[C@]1(C)CC2 | 16.7 | 19.7 | Ratio IC50 [3]: 2.2; Ratio IC50 [4]: 2.7
27 | CC1(C)CC[C@]2(C(=O)O)CC[C@]3(C)C(=CC[C@@H]4[C@@]5(C)C[C@@H](O)[C@H](O)[C@@](C)(CO)[C@@H]5CC[C@]43C)[C@@H]2C1 [ARJUNOLIC ACID] | 36.4 | 56.3 | –
